From ChEMBL document CHEMBL4184298, “Development of Potent Inhibitors of Receptor Tyrosine Kinases by Ligand-Based Drug Design and Target-Biased Phenotypic Screening” (J Med Chem, 2018)
Active and inactive are the calls of the source. No cut-off for these calls is given here.

Legend:
Mus musculus = species: Mus musculus; experiment: Antiproliferative activity against mouse AXL-positive Breast cancer cells after 5 days by PrestoBlue assay; assay type: functional
In short: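 Cell proliferation: AXL+ cells were exposed to 8-point half-log dilutions (0.03–100 μM). Viability was read with PrestoBlue reagent on day 5.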

[1] = biological target: RAC-alpha serine/threonine-protein kinase (Homo sapiens, UniProt P31749); experiment: Inhibition of AKT (unknown origin) using poly [Glu, Try] 4:1 as substrate in presence of [gamma-33P]ATP
In short: (§1)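 Radiometric assay on recombinant kinase: ³³P incorporation into the kinase substrate was measured and activity was expressed relative to a DMSO control.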

[2] = biological target: Proto-oncogene tyrosine-protein kinase Src (Homo sapiens, UniProt P12931); experiment: Inhibition of wild-type human partial length SRC (L240 to L536 residues) expressed in bacterial expression system using poly [Glu, Try] 4:1 as substrate in presence of [gamma-33P]ATP
[3] = biological target: Hepatocyte growth factor receptor (Homo sapiens, UniProt P08581); experiment: Inhibition of wild-type human partial length MET (D1010 to S1367 residues) expressed in bacterial expression system using poly [Glu, Try] 4:1 as substrate in presence of [gamma-33P]ATP; in short: as §1
[4] = biological target: T1, Tyrosine-protein kinase receptor TYRO3 (Homo sapiens, UniProt Q06418); experiment: Inhibition of wild-type human partial length TYRO3 (S497 to T814 residues) expressed in bacterial expression system using poly [Glu, Try] 4:1 as substrate in presence of [gamma-33P]ATP; in short: as §1
T1 sequence (Q06418 whole entry): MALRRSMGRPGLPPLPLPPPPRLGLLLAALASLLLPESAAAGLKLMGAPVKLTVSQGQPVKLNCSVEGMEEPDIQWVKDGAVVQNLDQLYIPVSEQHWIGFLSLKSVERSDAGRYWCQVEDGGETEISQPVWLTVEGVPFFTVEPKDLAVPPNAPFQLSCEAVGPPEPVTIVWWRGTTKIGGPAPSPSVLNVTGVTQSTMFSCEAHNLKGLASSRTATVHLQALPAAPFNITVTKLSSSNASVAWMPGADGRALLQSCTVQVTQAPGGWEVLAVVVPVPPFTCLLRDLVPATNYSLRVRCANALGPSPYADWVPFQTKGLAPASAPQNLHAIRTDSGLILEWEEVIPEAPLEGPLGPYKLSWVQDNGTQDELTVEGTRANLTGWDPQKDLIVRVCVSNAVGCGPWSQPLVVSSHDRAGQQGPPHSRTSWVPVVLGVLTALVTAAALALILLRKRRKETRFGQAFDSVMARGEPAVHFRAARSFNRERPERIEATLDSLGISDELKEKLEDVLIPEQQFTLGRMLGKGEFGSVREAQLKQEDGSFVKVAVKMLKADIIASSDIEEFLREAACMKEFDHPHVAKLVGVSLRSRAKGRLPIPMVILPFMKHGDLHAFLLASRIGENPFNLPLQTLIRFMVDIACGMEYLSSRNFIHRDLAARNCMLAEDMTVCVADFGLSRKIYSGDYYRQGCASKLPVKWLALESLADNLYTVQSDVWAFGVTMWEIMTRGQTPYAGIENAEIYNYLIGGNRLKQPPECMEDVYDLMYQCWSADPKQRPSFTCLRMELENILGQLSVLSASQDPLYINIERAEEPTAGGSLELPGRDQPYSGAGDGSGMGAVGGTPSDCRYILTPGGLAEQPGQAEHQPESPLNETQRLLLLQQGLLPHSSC

[5] = biological target: Mast/stem cell growth factor receptor Kit (Homo sapiens, UniProt P10721); experiment: Inhibition of wild-type human partial length KIT (I571 to D952 residues) expressed in bacterial expression system using poly [Glu, Try] 4:1 as substrate in presence of [gamma-33P]ATP; in short: as §1
Aurora kinase A = biological target: T2, Aurora kinase A (Homo sapiens, UniProt O14965); experiment: Inhibition of human partial length Aurora A (E122 to K401 residues) expressed in mammalian expression system using poly [Glu, Try] 4:1 as substrate in presence of [gamma-33P]ATP; in short: as §1
T2 sequence (O14965 whole entry): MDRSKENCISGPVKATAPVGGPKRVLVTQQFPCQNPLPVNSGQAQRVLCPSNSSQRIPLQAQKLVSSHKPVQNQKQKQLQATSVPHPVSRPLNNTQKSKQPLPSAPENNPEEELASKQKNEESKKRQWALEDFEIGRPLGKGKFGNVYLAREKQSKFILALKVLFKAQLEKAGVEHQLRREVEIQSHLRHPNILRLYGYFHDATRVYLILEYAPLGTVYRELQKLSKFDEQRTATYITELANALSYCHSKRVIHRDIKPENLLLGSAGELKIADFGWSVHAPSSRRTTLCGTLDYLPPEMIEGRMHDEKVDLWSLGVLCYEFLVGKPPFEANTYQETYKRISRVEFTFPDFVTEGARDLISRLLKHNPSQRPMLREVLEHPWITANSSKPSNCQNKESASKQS

[6] = biological target: Serine/threonine-protein kinase mTOR (Homo sapiens, UniProt P42345); experiment: Inhibition of wild-type human partial length MTOR (L1382 to W2549 residues) expressed in mammalian expression system using poly [Glu, Try] 4:1 as substrate in presence of [gamma-33P]ATP; in short: as §1
[7] = biological target: Vascular endothelial growth factor receptor 2 (Homo sapiens, UniProt P35968); experiment: Inhibition of wild-type human partial length VEGFR2 (R787 to P1253 residues) expressed in mammalian expression system using poly [Glu, Try] 4:1 as substrate in presence of [gamma-33P]ATP
Chain of Vascular endothelial growth factor receptor 2 (P35968 whole entry, the tested form may be a part): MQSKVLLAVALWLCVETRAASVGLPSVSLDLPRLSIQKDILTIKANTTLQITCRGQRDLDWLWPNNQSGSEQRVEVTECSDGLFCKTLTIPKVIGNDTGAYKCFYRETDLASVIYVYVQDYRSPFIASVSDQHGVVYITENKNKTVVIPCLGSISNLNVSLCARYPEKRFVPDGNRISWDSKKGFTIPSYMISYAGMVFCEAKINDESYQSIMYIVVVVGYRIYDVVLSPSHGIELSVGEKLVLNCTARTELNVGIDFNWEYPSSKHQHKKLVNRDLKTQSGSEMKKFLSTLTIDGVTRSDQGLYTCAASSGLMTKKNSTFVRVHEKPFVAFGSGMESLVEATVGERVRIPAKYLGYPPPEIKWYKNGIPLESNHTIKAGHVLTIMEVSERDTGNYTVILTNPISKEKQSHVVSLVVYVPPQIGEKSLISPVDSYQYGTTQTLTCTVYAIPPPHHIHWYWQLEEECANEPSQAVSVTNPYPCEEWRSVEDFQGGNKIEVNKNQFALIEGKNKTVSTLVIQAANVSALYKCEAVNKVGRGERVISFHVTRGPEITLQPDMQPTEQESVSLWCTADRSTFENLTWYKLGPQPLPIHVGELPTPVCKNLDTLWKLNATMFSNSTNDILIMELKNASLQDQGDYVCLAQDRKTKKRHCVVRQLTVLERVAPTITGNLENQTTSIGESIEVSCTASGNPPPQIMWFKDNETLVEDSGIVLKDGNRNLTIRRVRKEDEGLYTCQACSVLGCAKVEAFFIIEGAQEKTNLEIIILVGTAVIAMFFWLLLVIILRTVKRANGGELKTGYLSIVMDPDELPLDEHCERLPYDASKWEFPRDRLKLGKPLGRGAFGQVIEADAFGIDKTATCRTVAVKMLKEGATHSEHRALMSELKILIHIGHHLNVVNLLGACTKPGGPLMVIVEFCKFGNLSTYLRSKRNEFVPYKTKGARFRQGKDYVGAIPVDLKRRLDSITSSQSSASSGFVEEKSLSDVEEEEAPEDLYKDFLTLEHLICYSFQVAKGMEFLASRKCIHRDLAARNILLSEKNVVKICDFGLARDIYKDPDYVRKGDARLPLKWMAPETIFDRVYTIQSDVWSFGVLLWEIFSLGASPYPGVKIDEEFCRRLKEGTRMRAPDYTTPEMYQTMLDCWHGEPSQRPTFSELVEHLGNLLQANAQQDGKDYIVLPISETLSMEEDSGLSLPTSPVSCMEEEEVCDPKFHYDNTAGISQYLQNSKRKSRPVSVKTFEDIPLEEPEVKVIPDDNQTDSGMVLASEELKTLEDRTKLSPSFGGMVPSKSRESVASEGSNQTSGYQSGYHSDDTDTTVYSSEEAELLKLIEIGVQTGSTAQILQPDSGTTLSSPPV

Chain of Mast/stem cell growth factor receptor Kit (P10721 whole entry, the tested form may be a part): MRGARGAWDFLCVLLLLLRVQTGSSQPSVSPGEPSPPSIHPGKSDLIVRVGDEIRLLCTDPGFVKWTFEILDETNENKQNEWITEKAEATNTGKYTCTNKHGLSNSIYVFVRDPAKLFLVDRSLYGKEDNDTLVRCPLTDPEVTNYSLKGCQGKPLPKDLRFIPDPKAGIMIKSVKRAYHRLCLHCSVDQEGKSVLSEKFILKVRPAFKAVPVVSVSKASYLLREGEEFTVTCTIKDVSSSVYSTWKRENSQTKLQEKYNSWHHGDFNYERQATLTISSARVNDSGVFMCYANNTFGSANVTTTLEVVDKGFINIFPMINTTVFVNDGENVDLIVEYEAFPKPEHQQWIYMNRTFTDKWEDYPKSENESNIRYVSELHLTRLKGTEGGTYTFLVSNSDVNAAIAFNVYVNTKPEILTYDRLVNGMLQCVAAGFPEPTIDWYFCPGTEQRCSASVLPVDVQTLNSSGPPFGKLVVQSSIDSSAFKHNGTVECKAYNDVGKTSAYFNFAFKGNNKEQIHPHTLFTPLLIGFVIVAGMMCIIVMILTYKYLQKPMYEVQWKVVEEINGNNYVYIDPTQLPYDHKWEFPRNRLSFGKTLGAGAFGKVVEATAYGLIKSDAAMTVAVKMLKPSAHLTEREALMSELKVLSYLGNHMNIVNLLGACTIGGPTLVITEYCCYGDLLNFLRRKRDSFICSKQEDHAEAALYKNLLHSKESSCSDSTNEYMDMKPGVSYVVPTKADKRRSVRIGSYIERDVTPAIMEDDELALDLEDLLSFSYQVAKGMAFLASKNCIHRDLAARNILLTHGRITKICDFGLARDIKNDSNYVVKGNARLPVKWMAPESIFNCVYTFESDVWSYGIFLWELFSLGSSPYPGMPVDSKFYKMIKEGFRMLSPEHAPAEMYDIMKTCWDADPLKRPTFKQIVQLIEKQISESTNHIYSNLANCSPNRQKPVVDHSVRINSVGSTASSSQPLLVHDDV
Chain of Hepatocyte growth factor receptor (P08581 whole entry, the tested form may be a part): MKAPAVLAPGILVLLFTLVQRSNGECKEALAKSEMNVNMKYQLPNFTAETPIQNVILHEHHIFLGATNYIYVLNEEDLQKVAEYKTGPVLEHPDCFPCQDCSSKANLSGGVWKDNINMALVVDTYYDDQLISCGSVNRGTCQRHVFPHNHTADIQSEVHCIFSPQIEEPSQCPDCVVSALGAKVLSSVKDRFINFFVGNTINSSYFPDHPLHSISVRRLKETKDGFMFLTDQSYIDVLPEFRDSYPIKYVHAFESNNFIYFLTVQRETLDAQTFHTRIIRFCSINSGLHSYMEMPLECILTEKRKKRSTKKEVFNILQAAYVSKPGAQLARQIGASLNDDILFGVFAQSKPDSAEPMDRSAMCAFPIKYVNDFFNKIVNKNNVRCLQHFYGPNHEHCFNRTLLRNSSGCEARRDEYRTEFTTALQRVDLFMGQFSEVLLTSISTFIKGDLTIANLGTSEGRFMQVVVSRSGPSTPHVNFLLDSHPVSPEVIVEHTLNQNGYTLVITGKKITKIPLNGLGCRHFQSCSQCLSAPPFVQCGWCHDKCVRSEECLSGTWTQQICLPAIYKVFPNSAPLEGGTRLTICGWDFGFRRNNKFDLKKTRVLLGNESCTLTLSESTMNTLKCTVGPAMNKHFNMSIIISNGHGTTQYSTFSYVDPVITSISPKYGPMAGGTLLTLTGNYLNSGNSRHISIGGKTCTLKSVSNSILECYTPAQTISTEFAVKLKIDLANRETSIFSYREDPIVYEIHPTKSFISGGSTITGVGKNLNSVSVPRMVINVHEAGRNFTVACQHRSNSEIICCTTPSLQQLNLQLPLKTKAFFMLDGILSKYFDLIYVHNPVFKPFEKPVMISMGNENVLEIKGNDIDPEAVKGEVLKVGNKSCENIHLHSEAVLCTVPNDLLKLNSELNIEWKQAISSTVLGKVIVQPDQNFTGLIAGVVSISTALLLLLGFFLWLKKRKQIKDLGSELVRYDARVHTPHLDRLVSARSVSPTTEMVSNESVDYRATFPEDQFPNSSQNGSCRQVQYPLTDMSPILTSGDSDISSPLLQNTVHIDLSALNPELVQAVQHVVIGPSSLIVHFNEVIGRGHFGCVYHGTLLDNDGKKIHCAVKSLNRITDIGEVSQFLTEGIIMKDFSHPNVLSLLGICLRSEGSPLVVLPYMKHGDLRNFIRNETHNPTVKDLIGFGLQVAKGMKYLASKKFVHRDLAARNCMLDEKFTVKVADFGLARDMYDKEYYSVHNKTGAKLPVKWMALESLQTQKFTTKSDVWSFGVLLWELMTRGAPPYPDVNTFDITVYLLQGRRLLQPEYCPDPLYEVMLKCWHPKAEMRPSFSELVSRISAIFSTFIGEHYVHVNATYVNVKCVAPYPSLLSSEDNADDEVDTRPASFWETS
Chain of Proto-oncogene tyrosine-protein kinase Src (P12931 2-536 limits assumed): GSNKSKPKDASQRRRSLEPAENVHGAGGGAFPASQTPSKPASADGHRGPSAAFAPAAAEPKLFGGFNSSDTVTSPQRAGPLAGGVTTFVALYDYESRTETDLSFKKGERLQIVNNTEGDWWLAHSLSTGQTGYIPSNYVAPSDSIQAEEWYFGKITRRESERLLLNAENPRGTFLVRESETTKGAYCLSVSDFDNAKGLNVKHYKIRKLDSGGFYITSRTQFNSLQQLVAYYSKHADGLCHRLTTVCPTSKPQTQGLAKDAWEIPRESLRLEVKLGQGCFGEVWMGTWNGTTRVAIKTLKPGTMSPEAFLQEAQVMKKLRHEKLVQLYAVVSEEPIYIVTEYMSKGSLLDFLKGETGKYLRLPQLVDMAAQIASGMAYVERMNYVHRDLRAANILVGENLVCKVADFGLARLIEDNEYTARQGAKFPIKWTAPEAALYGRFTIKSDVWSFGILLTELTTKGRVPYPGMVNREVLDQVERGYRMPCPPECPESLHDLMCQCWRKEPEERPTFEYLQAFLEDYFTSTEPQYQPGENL
Chain of RAC-alpha serine/threonine-protein kinase (P31749 whole entry): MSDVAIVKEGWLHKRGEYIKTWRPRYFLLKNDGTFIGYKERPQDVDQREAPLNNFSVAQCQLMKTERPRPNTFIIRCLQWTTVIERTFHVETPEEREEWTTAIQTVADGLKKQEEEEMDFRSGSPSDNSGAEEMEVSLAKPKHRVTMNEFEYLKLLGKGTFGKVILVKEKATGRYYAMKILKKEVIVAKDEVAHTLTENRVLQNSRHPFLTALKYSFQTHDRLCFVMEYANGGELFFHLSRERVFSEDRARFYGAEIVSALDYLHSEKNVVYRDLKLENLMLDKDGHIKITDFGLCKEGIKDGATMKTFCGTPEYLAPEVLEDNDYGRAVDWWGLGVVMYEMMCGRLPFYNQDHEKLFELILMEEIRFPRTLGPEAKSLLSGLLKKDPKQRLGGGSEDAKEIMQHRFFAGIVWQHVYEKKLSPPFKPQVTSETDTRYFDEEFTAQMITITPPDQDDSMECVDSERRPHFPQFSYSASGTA

Row | Compound | Activity (Mus musculus) | further results
1 | CNc1ncc2c(-c3ccc(N4CCNCC4)nc3)nn(Cc3cn(-c4ccc(OC)cc4)nn3)c2n1 | inactive | –
2 | CNc1ncc2c(-c3cnc4[nH]ccc4c3)nn(Cc3cn(Cc4ccccc4)nn3)c2n1 | inactive | –
3 | CNc1ncc2c(-c3ccc(N4CCNCC4)nc3)nn(Cc3cn(C4CCCCC4O)nn3)c2n1 (stereo unspecified) | inactive | –
4 | CNc1ncc2c(-c3ccc(N4CCNCC4)nc3)nn(Cc3cn(-c4ccc(Cl)cc4)nn3)c2n1 | inactive | –
5 | CNc1ccc(-c2nn(Cc3cn(Cc4ccccc4)nn3)c3nc(NC)ncc23)cn1 | inactive | –
6 | CNc1ncc2c(-c3ccc(N4CCNCC4)nc3)nn(Cc3cn(C4CCCC4O)nn3)c2n1 (stereo unspecified) | inactive | –
7 | CNc1ncc2c(-c3ccc(N4CCNCC4)nc3)nn(Cc3cn(-c4ccccc4)nn3)c2n1 | inactive | –
8 | CNc1ncc2c(-c3ccc(N4CCNCC4)nc3)nn(Cc3cn(Cc4ccccc4)nn3)c2n1 | Active | IC50 [1]: > 10 µM; IC50 [2]: 1 µM; IC50 [3]: > 10 µM; IC50 [4]: > 10 µM; IC50 [5]: > 10 µM; IC50 (Aurora kinase A): 1.8 µM; IC50 [6]: > 10 µM; IC50 [7]: > 10 µM
